Rows were chosen to be rich in hits. Some 2.3% of all compounds tested hit in one or more screens of this group.
HCV NS3 hel inh = inhibitors of HCV NS3 helicase, primary screen, biochemical, Cy5 molecular beacon fluorescence; inhibition, % at 10.9 µM; NS3 helicase DNA unwinding; Hepatitis C virus NS3 helicase; 290,000 compounds, 0.56% hits; AID 1800, 2009;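 active means inhibition above the mean of all tested compounds plus 3 SD, set per campaign, cut at about 35% in these data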;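 further: 0% = DMSO wells and 100% = thioflavine S control wells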
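System: Hepatitis C virus NS3 helicase domain fragment enzyme | Reagent: Annealed dual-labelled DNA beacon duplex, ATP-started | Compound dosing: 10.9 µM single point, 0.8% DMSO | Incubation: 1 h reaction at 25 °C, ATP-initiated | Technique: Cy5 fluorescence | Evaluation: Percent inhibition from t60/t0 fluorescence ratio | Benchmarks: Low DMSO, high thioflavine S at 110 µM | Replication: Singlicate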
EBNA-1 inhibitor = EBNA-1 DNA-binding inhibitors, primary screen, biochemical, fluorescence polarization; inhibition, % at 14.8 µM; 300,000 compounds, 0.34% hits; in the data active means inhibition above about 28%
HCV core dimer = inhibitors of HCV core protein dimerization, primary screen, biochemical, TR-FRET, high-throughput; inhibition, % at 5 µM; 300,000 compounds, 0.33% hits; TR-FRET GST/Flag-core106 dimerization, 1536-well;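 active means inhibition above the mean of all tested compounds plus 3 SD, set per screening campaign, cut at about 45% in these data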
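Assay system: GST-tagged and Flag-tagged HCV core protein residues 1-106 / Times: compound-protein-antibody incubation 4 h at 22.5 °C / Signal: time-resolved FRET, ex 340 nm, em 617 and 671 nm / Evaluation: % inhibition based on acceptor/donor emission ratio / Benchmarks: wells lacking GST-core106 and wells with excess unlabelled core106 / Repeats: singlicate, one well per compound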
EBV gp42 inh = Epstein-Barr virus gp42 inhibitors, primary screen, biochemical, uHTS, fluorescence polarization; Fluorescence polarization binding assay, mP read-out; AID 1085, 2008; Glycoprotein 42 (Epstein-Barr virus (strain AG876)), Q1HVG2; 220,000 compounds, 0.42% hits; inhibition, % (tested at 21.74 µM); in the data active means inhibition above about 50%
ZTA counter = counter-screen for EBNA-1 inhibitors: inhibitors of Epstein-Barr virus ZTA; ZTA-DNA binding, fluorescence polarization; AID 2234; inhibition, % at 11 µM; P03206; 320,000 compounds, 0.15% hits; in the data active means inhibition above about 33%
Target sequence (P03206 whole entry, looked up): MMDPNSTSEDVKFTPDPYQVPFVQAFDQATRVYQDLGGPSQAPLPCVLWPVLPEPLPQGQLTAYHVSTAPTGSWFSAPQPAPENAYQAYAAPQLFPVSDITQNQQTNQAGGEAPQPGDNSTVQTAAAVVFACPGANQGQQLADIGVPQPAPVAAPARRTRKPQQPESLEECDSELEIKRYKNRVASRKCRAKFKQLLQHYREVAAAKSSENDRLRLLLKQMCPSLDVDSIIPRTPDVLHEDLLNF
GPR7 antagonist = GPR7 receptor antagonists, primary screen, cell-based, fluorescence, single concentration. 290,000 compounds, 1.1% hits. Neuropeptides B/W receptor type 1 (Homo sapiens), P48145. inhibition, % at 4.4 µM. GPR7-expressing cells, fluorescence antagonist assay; in the data active means inhibition above about 16%, passing the limit was not always enough;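 further: cells stimulated with the agonist NPW; 0% = agonist with vehicle and 100% = vehicle without agonist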
Target sequence (P48145 whole entry, looked up): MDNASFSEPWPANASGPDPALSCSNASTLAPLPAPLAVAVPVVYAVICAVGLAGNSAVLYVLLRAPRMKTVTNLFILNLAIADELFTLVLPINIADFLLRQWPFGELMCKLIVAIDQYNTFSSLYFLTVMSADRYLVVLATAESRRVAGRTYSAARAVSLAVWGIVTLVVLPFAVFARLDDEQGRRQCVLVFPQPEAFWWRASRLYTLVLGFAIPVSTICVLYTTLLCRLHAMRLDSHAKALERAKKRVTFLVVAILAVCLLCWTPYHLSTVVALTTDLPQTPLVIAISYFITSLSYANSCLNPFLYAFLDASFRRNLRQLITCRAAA
GPR7 antag cf = GPR7 receptor antagonists, confirmation, cell-based, fluorescence, single concentration | 2,400 compounds, 52% hits | GPR7-expressing cells, calcium fluorescence antagonist mode | shares compounds with GPR7 antagonist | inhibition, % at 4.4 µM; in the data active means inhibition above about 24%;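 further: stimulated with the GPR7 agonist NPW; 0% = agonist plus vehicle and 100% = vehicle alone without agonist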
MCHR1 antagonist = MCHR1 antagonists in cells, counter-screen for GPR7 antagonist project, cell-based, fluorescence, human; inhibition, % at 4.4 µM; 2,400 compounds, 62% hits; MCHR1-expressing cells, fluorescence antagonist assay; AID 2148, 2009; shares compounds with GPR7 antagonist; in the data active means inhibition above about 22%;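 further: 0% = vehicle with agonist and 100% = vehicle without agonist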
* marks the source's active call; other numbers are inactive results; · = no result shown.

SMILES	HCV NS3 hel inh	EBNA-1 inhibitor	HCV core dimer	EBV gp42 inh	ZTA counter	GPR7 antagonist	GPR7 antag cf	MCHR1 antagonist
COc1cccc(C(c2nnnn2Cc2ccco2)N2CCN(c3cccc(C)c3C)CC2)c1OC (centres undefined)	-14.1	12.5	16.6	3.6	-4.2	22.5*	13.8	60.4*
CCc1ccc(NC(=O)C(CC)c2ccccc2)cc1 (centres undefined)	-9.5	-10.1	-0.8	-5.2	-13.1	31.2*	57.6*	60.3*
COc1ccc(N(C)S(=O)(=O)c2cccc(C(=O)NC3CCCC3)c2)cc1	-13.7	2.3	1.3	-13.1	8.2	39.0*	43.3*	23.6*
CCCn1c(CN2CCN(C(=O)OCC)CC2)nc2cc([N+](=O)[O-])ccc21	-16.5	-1.2	1.5	·	-2.1	19.2	·	·
COc1ccc(/C(O)=C2/C(=O)C(=O)N(c3ccccn3)C2c2ccc(OC)c(OC)c2)cc1 (centres undefined)	-1.4	-6.7	-2.8	-20.7	-0.2	1.4	·	·
CCOC(=O)c1ccc(-n2cc(C(=O)c3cccnc3)nn2)cc1	-13.0	·	·	·	·	-8.1	·	·
CNC[C@@H](CC1CCCCC1)NC[C@H](CC(C)C)NCCc1cccc(C(F)(F)F)c1	-89.9	-7.7	-3.4	·	-22.7	56.3*	72.5*	88.0*
O=C(NN=C1CCCCC1)c1ccccc1OCc1ccc(F)cc1	-0.2	4.6	1.6	-5.6	8.9	5.6	·	·
CC(Oc1ccccc1F)C(=O)NNC(=O)c1cccc(S(=O)(=O)N2CCN(C)CC2)c1 (centres undefined)	·	·	·	·	14.7	·	·	·
CCOC(=O)c1sc(NC(=O)CCN2C(=O)C3CCCCC3C2=O)cc1C (centres undefined)	·	·	·	·	-4.1	·	·	·
CCOC(=O)c1nn(-c2ccccc2C)c(=O)c(C#N)c1C	3.1	-9.2	1.5	-6.0	9.1	29.3*	-12.0	2.6
CCN(CC)CCn1c(=N)n(CC(O)COc2ccccc2)c2ccccc21 (centres undefined)	5.2	-6.9	-1.2	-16.4	-15.9	28.6*	23.0	18.7
O=C(Nc1ccc(-n2ccc(C(F)(F)F)n2)cc1)Nc1cccc(Cl)c1	14.0	9.4	2.6	5.6	3.3	21.1*	41.6*	71.4*
O=C1/C(=C/c2ccc(O)cc2)COc2ccccc21	-1.3	-0.6	7.2	·	-3.8	-1.8	·	·
COc1ccc(Nc2cc(C(=O)NCc3cccnc3)c3ccccc3n2)c(OC)c1	-17.6	-1.4	-3.3	-13.8	18.7	29.8*	-7.0	19.9
O=C(Oc1ccc(C(=S)N2CCOCC2)cc1)c1ccccc1	0.3	-11.8	-0.6	-5.5	-17.2	41.6*	26.2*	15.4
COc1ccc(CNCCC(c2ccccc2)c2ccc3c(c2)OCO3)cc1 (centres undefined)	-103.9	-6.9	-2.5	-18.6	22.2	40.7*	45.8*	64.2*
Cc1ccc(NC(Cc2cc(C)no2)c2ccccc2)cc1 (centres undefined)	7.8	-5.9	0.5	-23.5	-11.9	40.5*	34.2*	12.4
CC1CCN(c2ccc3nnc(CCC(=O)Nc4ccc(F)c(F)c4)n3n2)CC1	-6.3	-8.4	2.0	·	-0.5	28.2*	37.4*	40.5*
CCOc1ccc(/C=C/C(=O)c2ccccc2)cc1	-1.2	-7.4	13.7	-10.9	11.1	11.7	·	·
O=C(c1ccco1)N1CCCC(c2nc(-c3ccc(S(=O)(=O)NCc4ccccc4)cc3)no2)C1 (centres undefined)	-8.8	-5.8	12.2	2.7	-1.5	72.5*	39.3*	72.4*
COc1ccc(Cl)cc1NS(=O)(=O)c1cccc(C(=O)N2CC(C)OC(C)C2)c1 (centres undefined)	·	·	·	·	-3.3	·	·	·
NCC(c1ccc(Cl)cc1Cl)c1c[nH]c2ccccc12 (centres undefined)	-79.7	9.0	-1.6	·	-15.8	50.9*	61.1*	68.5*
O=C(CN1C(=O)NC2(CCCCC2)C1=O)NC1CCCc2ccccc21 (centres undefined)	-0.7	3.4	5.1	-15.9	3.8	-10.1	·	·
CSCCCNC(=S)N1CCN(c2ccc(C(C)=O)cc2)CC1	-1.4	7.6	3.2	6.2	-6.9	26.2*	28.1*	31.5*
SMILES	HCV NS3 hel inh	EBNA-1 inhibitor	HCV core dimer	EBV gp42 inh	ZTA counter	GPR7 antagonist	GPR7 antag cf	MCHR1 antagonist
CC(C)CN(C(=O)CSc1ccc2c(c1)OCCO2)c1c(N)n(CC(C)C)c(=O)[nH]c1=O	·	·	·	·	6.6	·	·	·
Cc1c(C(=O)N2CCN(c3ccc(F)cc3)CC2)sc2ncnc(N3CCN(c4ccccn4)CC3)c12	-12.6	-0.4	19.1	·	7.7	22.6*	15.8	69.5*
NC(=O)c1ccc(Nc2nnc(-c3ccc(O)cc3)c3ccccc23)cc1	4.8	-5.7	-0.4	10.8	8.6	12.3	·	·
O=C1CCCC(=O)C1=C1SCCCS1	5.5	-3.0	-1.1	-6.5	-8.9	-7.2	·	·
COc1ccccc1N(C(=O)c1ccco1)C(C(=O)NC1CCCCC1)c1cc(OC)c(OC)c(OC)c1 (centres undefined)	-4.6	8.6	8.9	·	-4.3	33.5*	37.1*	9.4
COc1ccc(Nc2cc(C(=O)NCCCOC(C)C)c3ccccc3n2)c(OC)c1	-24.5	-9.5	3.3	·	-1.2	-3.7	·	·
COc1ccc(C2=NN(c3ccccc3)C(=O)/C2=C\c2ccc(O)c(OC)c2)cc1	7.4	7.2	12.5	-22.2	11.3	30.5*	1.5	25.8*
CCCn1c(/C=C/c2ccccc2)nc2ccccc21	8.8	1.7	1.7	-6.6	10.9	-0.3	·	·
COc1ccc2c(c1)C(=O)C(=O)N2CC1COc2ccccc2O1 (centres undefined)	4.6	3.7	4.5	·	0.6	30.7*	20.5	26.7*
Cc1ccc(CS(=O)(=O)c2ncc(Cl)c(C(=O)Nc3ccc(OC(F)F)cc3)n2)cc1	-5.8	0.9	-3.1	·	12.1	42.6*	83.9*	96.4*
O=C(CCCCn1c(=O)[nH]c2ccsc2c1=O)NCc1ccc2c(c1)OCO2	-3.0	9.8	0.8	-25.0	6.7	11.2	·	·
O=C(COC(=O)CCc1nc2ccccc2c(=O)[nH]1)Nc1ccc2c(c1)OCO2	5.0	-14.4	3.4	-0.3	-7.7	-13.4	·	·
CCOC(=O)C1CCN(C(=O)C(C)Oc2ccc(C(=O)c3ccccc3)cc2)CC1 (centres undefined)	·	·	·	·	-4.1	·	·	·
CCOc1cccc(C(=O)Nc2ccc(N3CCN(S(C)(=O)=O)CC3)cc2)c1	1.4	1.6	7.3	2.1	4.3	-0.4	·	·
Cc1ccc(S(=O)(=O)NCc2ccc(C(=O)NCc3cccnc3)cc2)cc1	-3.5	-5.4	-1.9	-17.2	-4.0	22.7*	-4.0	0.1
Cc1ccc(S(=O)(=O)N(C)S(=O)(=O)c2ccc(C#N)cc2)cc1	4.8	-0.8	-1.8	·	-4.6	24.7*	19.0	25.0*

Bioassay records: PubChem, several laboratories
